ChEMBL document CHEMBL2203183, “Synthesis of N-phenyl-N-(3-(piperidin-1-yl)propyl)benzofuran-2-carboxamides as new selective ligands for sigma receptors” (Bioorg Med Chem, 2012)

Legend:
[1] = target: T1, Muscarinic acetylcholine receptor M4 (Homo sapiens, UniProt P08173); experiment: Displacement of [3H]QNB from human recombinant M4 receptor after 1.5 hrs by scintillation counting analysis
T1 sequence (P08173 whole entry): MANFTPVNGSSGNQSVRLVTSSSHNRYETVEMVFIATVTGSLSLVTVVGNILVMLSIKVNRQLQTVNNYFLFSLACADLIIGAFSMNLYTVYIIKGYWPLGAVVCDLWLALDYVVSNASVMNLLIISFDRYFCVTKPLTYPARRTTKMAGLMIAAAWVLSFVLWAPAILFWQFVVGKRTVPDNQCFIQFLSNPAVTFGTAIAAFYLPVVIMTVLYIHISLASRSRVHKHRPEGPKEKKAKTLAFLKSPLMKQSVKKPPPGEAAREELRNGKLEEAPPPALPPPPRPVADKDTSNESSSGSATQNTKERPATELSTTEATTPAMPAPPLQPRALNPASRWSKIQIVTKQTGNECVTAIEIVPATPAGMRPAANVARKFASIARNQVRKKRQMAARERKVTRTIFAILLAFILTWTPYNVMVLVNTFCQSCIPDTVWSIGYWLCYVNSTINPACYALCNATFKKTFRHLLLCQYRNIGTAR
How it was run: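 Membranes from transiently or stably transfected cell lines, run through the NIMH-PDSP program. [3H]QNB was the radioligand and atropine the reference. […] Competition curves were fitted to a three-parameter logistic to give IC50, converted to Ki by Cheng-Prusoff.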

[2] = Displacement of [3H]DTG from sigma 2 receptor in rat PC12 cell membrane after 2 hrs by scintillation counting; assay type: cell membranes; conditions: pc-12
[3] = target: T2, Muscarinic acetylcholine receptor M4 (Homo sapiens) (UniProt P08173); experiment: Displacement of [3H]QNB from human recombinant M4 receptor at 10 uM after 1.5 hrs by scintillation counting analysis
T2 sequence (whole entry): T1 sequence (P08173 whole entry)
How it was run: (§1)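 NIMH-PDSP primary screen using membranes from transiently or stably transfected cell lines (e.g., HEK293, COS, CHO, NIH3T3). Compound at 10 μM final. Reference compounds: chlorpromazine (5-HT2A), methysergide (5-HT2B), LY278584 (5-HT3), oxymetazoline (α2A), prazosin (α2C), atropine (M4). Mean % inhibition of radioligand specific binding, N = 4.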

[4] = target: D(3) dopamine receptor (Homo sapiens) (UniProt P35462); experiment: Displacement of [3H]N-methylspiperone from dopamine D3 receptor at 10 uM after 1.5 hrs by scintillation counting analysis
[5] = target: T3, Alpha-2C adrenergic receptor (Homo sapiens) (UniProt P18825); experiment: Displacement of [3H]clonidine from alpha2C adrenergic receptor at 10 uM after 40 mins by scintillation counting analysis; how it was run: as §1
T3 sequence (whole entry): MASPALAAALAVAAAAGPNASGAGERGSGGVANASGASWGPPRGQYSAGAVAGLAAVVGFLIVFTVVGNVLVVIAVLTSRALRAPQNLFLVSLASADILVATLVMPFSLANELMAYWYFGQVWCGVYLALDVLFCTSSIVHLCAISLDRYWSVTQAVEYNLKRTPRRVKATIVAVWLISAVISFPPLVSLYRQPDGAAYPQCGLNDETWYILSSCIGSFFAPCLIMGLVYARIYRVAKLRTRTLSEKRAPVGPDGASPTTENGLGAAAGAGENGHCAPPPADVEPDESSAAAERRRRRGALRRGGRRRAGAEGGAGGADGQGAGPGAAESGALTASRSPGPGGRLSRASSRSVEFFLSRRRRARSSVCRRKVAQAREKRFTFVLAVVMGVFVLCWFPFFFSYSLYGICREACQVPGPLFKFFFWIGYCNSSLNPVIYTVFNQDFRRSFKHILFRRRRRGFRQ

[6] = target: T4, 5-hydroxytryptamine receptor 3A (Homo sapiens) (UniProt P46098); experiment: Displacement of [3H]LY278584 from human recombinant 5-HT3 receptor at 10 uM after 1.5 hrs by scintillation counting analysis; how it was run: as §1
T4 sequence (whole entry): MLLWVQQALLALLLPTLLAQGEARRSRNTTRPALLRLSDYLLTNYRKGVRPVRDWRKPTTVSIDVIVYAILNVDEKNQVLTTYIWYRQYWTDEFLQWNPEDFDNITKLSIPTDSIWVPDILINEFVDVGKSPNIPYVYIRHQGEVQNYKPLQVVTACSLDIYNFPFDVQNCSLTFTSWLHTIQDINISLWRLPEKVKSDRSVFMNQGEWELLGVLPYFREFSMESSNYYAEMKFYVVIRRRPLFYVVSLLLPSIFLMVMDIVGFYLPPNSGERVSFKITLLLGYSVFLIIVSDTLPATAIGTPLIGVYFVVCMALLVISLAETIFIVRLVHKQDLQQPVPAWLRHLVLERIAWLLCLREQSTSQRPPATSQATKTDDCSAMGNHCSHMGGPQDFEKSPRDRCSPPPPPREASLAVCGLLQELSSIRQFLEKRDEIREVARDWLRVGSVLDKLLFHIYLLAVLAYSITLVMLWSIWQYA

[7] = target: 5-hydroxytryptamine receptor 2B (Homo sapiens) (UniProt P41595); experiment: Displacement of [3H]LSD from human recombinant 5-HT2B receptor at 10 uM after 1.5 hrs by scintillation counting analysis; how it was run: as §1
[8] = target: 5-hydroxytryptamine receptor 2A (Homo sapiens) (UniProt P28223); experiment: Displacement of [3H]ketanserin from human recombinant 5-HT2A receptor at 10 uM after 1.5 hrs by scintillation counting analysis; how it was run: as §1
PC-12 = experiment: Displacement of [3H]DTG from sigma 2 receptor in rat PC12 cell membrane at 10 uM after 2 hrs by scintillation counting; assay type: cell membranes
[9] = target: Sigma non-opioid intracellular receptor 1 (Rattus norvegicus) (UniProt Q9R0C9); experiment: Displacement of [3H](+)-pentazocine from sigma 1 receptor in rat brain membrane at 10 uM after 2.5 hrs by scintillation counting; assay type: cell membranes
[10] = target: T5, Alpha-2A adrenergic receptor (Homo sapiens) (UniProt P08913); experiment: Displacement of [3H]clonidine from alpha2A adrenergic receptor at 10 uM after 40 mins by scintillation counting analysis
T5 sequence (whole entry): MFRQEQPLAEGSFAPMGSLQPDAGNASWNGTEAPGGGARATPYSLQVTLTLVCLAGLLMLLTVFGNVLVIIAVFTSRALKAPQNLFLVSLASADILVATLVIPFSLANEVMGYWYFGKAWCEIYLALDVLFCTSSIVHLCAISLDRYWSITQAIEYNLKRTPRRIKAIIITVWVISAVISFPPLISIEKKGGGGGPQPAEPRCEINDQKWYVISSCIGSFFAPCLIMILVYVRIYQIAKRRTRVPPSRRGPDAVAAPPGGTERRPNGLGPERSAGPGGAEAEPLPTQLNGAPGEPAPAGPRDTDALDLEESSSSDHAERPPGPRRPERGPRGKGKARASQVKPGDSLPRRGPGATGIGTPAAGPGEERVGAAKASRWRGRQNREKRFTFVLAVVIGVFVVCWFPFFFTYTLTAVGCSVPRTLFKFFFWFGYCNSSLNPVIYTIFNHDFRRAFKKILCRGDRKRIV

5-hydroxytryptamine receptor 2A (Homo sapiens), sequence (P28223 whole entry): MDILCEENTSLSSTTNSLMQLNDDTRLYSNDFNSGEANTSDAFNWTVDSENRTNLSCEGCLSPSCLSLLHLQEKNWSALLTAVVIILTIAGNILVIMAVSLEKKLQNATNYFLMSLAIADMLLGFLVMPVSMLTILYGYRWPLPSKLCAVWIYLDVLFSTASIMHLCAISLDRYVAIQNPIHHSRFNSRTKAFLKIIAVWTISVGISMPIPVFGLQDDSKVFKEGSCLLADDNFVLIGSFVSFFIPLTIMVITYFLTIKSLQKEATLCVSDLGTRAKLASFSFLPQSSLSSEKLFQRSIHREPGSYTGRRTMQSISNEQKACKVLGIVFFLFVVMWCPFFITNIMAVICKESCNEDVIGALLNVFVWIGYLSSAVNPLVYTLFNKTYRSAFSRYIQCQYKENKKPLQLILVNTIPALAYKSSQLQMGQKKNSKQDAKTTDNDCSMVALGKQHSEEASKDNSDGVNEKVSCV
5-hydroxytryptamine receptor 2B (Homo sapiens), sequence (P41595 whole entry): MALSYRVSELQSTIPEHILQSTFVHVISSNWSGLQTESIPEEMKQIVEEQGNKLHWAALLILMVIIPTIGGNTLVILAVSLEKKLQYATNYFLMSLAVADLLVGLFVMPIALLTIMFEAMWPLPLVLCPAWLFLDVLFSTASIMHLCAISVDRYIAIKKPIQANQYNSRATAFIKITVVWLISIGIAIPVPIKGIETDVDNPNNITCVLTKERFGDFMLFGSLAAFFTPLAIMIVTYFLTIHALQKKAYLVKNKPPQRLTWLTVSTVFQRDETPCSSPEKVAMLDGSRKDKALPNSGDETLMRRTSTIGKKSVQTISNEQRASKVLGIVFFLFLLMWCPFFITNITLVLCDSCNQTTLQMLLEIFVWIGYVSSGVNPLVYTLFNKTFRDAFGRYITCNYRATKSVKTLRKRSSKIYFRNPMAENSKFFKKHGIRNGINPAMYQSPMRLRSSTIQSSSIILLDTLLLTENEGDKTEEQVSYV
Sigma non-opioid intracellular receptor 1 (Rattus norvegicus), sequence (Q9R0C9 whole entry): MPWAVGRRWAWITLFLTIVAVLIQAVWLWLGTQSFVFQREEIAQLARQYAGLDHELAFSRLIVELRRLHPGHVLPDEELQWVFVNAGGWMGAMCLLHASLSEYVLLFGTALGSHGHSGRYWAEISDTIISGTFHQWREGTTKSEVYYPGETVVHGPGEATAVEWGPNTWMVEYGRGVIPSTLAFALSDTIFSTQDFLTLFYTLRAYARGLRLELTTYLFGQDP
D(3) dopamine receptor (Homo sapiens), sequence (P35462 whole entry): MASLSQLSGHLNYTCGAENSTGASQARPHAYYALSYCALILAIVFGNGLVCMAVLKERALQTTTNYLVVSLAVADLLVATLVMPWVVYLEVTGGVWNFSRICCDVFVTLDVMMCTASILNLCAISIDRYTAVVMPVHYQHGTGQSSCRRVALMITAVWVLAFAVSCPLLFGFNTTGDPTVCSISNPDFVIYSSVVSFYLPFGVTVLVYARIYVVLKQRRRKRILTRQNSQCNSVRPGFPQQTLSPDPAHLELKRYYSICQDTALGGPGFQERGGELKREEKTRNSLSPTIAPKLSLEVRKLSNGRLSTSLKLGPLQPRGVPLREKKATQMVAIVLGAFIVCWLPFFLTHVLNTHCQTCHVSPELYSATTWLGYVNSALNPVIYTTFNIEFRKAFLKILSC

Structure (SMILES) | Ki [1] [nM] | Ki [2] [nM] | inhibition [3] [%] | inhibition [4] [%] | inhibition [5] [%] | inhibition [6] [%] | inhibition [7] [%] | inhibition [8] [%] | inhibition (PC-12) [%] | inhibition [9] [%] | inhibition [10] [%]
COc1ccc2c(C)c(C(=O)N(CCCN3CCCCC3)c3ccccc3)oc2c1 | > 10000 | 41 | 68.4 | 40.6 | 49 | 7.3 | 93.9 | 61.2 | 88.5 | 97.7 | –
COc1cc2oc(C(=O)N(CCCN3CCCCC3)c3ccccc3)c(C)c2cc1OC | – | 528 | 54.4 | 38.8 | 78.9 | 64.2 | 43.8 | 76.6 | 81.4 | 99.8 | –
Cc1c(C(=O)N(CCCN2CCCCC2)c2ccccc2)oc2ccccc12 | – | 16 | 43.1 | – | 61.9 | 2.9 | 69.2 | 18.1 | 93.5 | – | 77.7
